≈ marks a conversion by molar mass, not a printed value.
What was measured:
Assay type in all cases: functional
Pseudomonas aeruginosa [1] = assay: Antibacterial activity against Pseudomonas aeruginosa FE63 containing inactivated rplY and PA5471 genes by microdilution method
Pseudomonas aeruginosa [2] = assay: Antibacterial activity against Pseudomonas aeruginosa FE60 containing inactivated mexXY gene by microdilution method
Pseudomonas aeruginosa [3] = assay: Antibacterial activity against Pseudomonas aeruginosa FE57GUZ with inactivated rplY, nuoG, galU and mexZ genes […]
Pseudomonas aeruginosa [4] = assay: Antibacterial activity against Pseudomonas aeruginosa FE57 with inactivated rplY gene by microdilution method
Pseudomonas aeruginosa [5] = assay: Antibacterial activity against Pseudomonas aeruginosa PAO1 by microdilution method
Pseudomonas aeruginosa [6] = assay: Antibacterial activity against Pseudomonas aeruginosa FE53 with inactivated mexZ gene by microdilution method
Pseudomonas aeruginosa [7] = assay: Antibacterial activity against Pseudomonas aeruginosa FE64 containing inactivated rplY and mexXY genes by microdilution method
Pseudomonas aeruginosa [8] = assay: Antibacterial activity against Pseudomonas aeruginosa FE57U with inactivated rplY and galU genes by microdilution method
Pseudomonas aeruginosa [9] = assay: Antibacterial activity against Pseudomonas aeruginosa FE57GU with inactivated rplY, nuoG and galU genes by […]
Pseudomonas aeruginosa [10] = assay: Antibacterial activity against Pseudomonas aeruginosa FE53G with inactivated mexZ and nuoG genes by microdilution method
Pseudomonas aeruginosa [11] = assay: Antibacterial activity against Pseudomonas aeruginosa FE10 with inactivated nuoG gene by microdilution method
Pseudomonas aeruginosa [12] = assay: Antibacterial activity against Pseudomonas aeruginosa FE53GU with inactivated mexZ, nuoG and galU genes by […]
Pseudomonas aeruginosa [13] = assay: Antibacterial activity against Pseudomonas aeruginosa FE57 containing inactivated rplY gene with pARAL25 by microdilution method
In short: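 MIC for the rplY mutant carrying plasmid-borne rplY under the arabinose-inducible pBAD promoter. Cells grown with 150 μg/ml ticarcillin to keep the plasmid and 0.2% arabinose. Serial twofold dilution with about 10^4 bacteria per spot at 37°C.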

Pseudomonas aeruginosa [14] = assay: Antibacterial activity against Pseudomonas aeruginosa FE57UZ with inactivated rplY, galU and mexZ genes […]
Pseudomonas aeruginosa [15] = assay: Antibacterial activity against Pseudomonas aeruginosa FE10U with inactivated nuoG and galU genes by microdilution method
Pseudomonas aeruginosa [16] = assay: Antibacterial activity against Pseudomonas aeruginosa FE57GZ with inactivated rplY, nuoG and mexZ genes […]
Pseudomonas aeruginosa [17] = assay: Antibacterial activity against Pseudomonas aeruginosa FE57G with inactivated rplY and nuoG genes by microdilution method
Pseudomonas aeruginosa [18] = assay: Antibacterial activity against Pseudomonas aeruginosa FE53U with inactivated mexZ and galU genes by microdilution method
Pseudomonas aeruginosa [19] = assay: Antibacterial activity against Pseudomonas aeruginosa FE57Z with inactivated rplY and mexZ genes by microdilution method
Pseudomonas aeruginosa [20] = assay: Antibacterial activity against Pseudomonas aeruginosa KJ7106 with inactivated PA5471 gene by microdilution method
Pseudomonas aeruginosa [21] = assay: Antibacterial activity against Pseudomonas aeruginosa FE49 with inactivated galU gene by microdilution method

Compound	MIC (Pseudomonas aeruginosa [1]) [µg/mL]	MIC (Pseudomonas aeruginosa [2]) [µg/mL]	MIC (Pseudomonas aeruginosa [3]) [µg/mL]	MIC (Pseudomonas aeruginosa [4]) [µg/mL]	MIC (Pseudomonas aeruginosa [5]) [µg/mL]	MIC (Pseudomonas aeruginosa [6]) [µg/mL]	MIC (Pseudomonas aeruginosa [7]) [µg/mL]	MIC (Pseudomonas aeruginosa [8]) [µg/mL]	MIC (Pseudomonas aeruginosa [9]) [µg/mL]	MIC (Pseudomonas aeruginosa [10]) [µg/mL]	MIC (Pseudomonas aeruginosa [11]) [µg/mL]	MIC (Pseudomonas aeruginosa [12]) [µg/mL]	MIC (Pseudomonas aeruginosa [14]) [µg/mL]	MIC (Pseudomonas aeruginosa [15]) [µg/mL]	MIC (Pseudomonas aeruginosa [16]) [µg/mL]	MIC (Pseudomonas aeruginosa [17]) [µg/mL]	MIC (Pseudomonas aeruginosa [18]) [µg/mL]	MIC (Pseudomonas aeruginosa [19]) [µg/mL]	MIC (Pseudomonas aeruginosa [20]) [µg/mL]	MIC (Pseudomonas aeruginosa [21]) [µg/mL]	further results
NC[C@H]1O[C@H](O[C@H]2[C@H](O)[C@@H](O[C@H]3O[C@H](CO)[C@@H](O)[C@H](N)[C@H]3O)[C@H](N)C[C@@H]2N)[C@H](N)C[C@@H]1O [TOBRAMYCIN]	0.5 (≈ 1.07 µM)	0.25 (≈ 0.535 µM)	8 (≈ 17.1 µM)	1 (≈ 2.14 µM)	0.5 (≈ 1.07 µM)	1 (≈ 2.14 µM)	0.5 (≈ 1.07 µM)	2 (≈ 4.28 µM)	4 (≈ 8.56 µM)	2 (≈ 4.28 µM)	1 (≈ 2.14 µM)	4 (≈ 8.56 µM)	4 (≈ 8.56 µM)	2 (≈ 4.28 µM)	4 (≈ 8.56 µM)	2 (≈ 4.28 µM)	2 (≈ 4.28 µM)	2 (≈ 4.28 µM)	0.25 (≈ 0.535 µM)	1 (≈ 2.14 µM)	MIC (Pseudomonas aeruginosa [13]): 0.25 µg/mL (≈ 0.535 µM)
CO/N=C(\C(=O)N[C@@H]1C(=O)N2C(C(=O)[O-])=C(C[N+]3(C)CCCC3)CS[C@H]12)c1csc(N)n1 [CEFEPIME]	2 (≈ 4.16 µM)	4 (≈ 8.32 µM)	16 (≈ 33.3 µM)	4 (≈ 8.32 µM)	4 (≈ 8.32 µM)	16 (≈ 33.3 µM)	2 (≈ 4.16 µM)	4 (≈ 8.32 µM)	8 (≈ 16.6 µM)	16 (≈ 33.3 µM)	4 (≈ 8.32 µM)	16 (≈ 33.3 µM)	16 (≈ 33.3 µM)	4 (≈ 8.32 µM)	16 (≈ 33.3 µM)	4 (≈ 8.32 µM)	16 (≈ 33.3 µM)	16 (≈ 33.3 µM)	4 (≈ 8.32 µM)	4 (≈ 8.32 µM)	–
NC[C@H]1O[C@H](O[C@H]2[C@H](O)[C@@H](O[C@H]3O[C@H](CO)[C@@H](O)[C@H](N)[C@H]3O)[C@H](N)C[C@@H]2N)[C@H](O)[C@@H](O)[C@@H]1O [KANAMYCIN]	–	–	1020 (≈ 2110 µM)	256 (≈ 528 µM)	64 (≈ 132 µM)	128 (≈ 264 µM)	–	256 (≈ 528 µM)	512 (≈ 1060 µM)	256 (≈ 528 µM)	256 (≈ 528 µM)	512 (≈ 1060 µM)	512 (≈ 1060 µM)	256 (≈ 528 µM)	1020 (≈ 2110 µM)	512 (≈ 1060 µM)	256 (≈ 528 µM)	256 (≈ 528 µM)	–	128 (≈ 264 µM)	–
CCN[C@@H]1C[C@H](N)[C@@H](O[C@H]2OC(CN)=CC[C@H]2N)[C@H](O)[C@H]1O[C@H]1OC[C@](C)(O)[C@H](NC)[C@H]1O [NETILMICIN]	–	–	256 (≈ 538 µM)	8 (≈ 16.8 µM)	4 (≈ 8.41 µM)	8 (≈ 16.8 µM)	–	16 (≈ 33.6 µM)	64 (≈ 135 µM)	16 (≈ 33.6 µM)	8 (≈ 16.8 µM)	64 (≈ 135 µM)	64 (≈ 135 µM)	8 (≈ 16.8 µM)	128 (≈ 269 µM)	16 (≈ 33.6 µM)	16 (≈ 33.6 µM)	16 (≈ 33.6 µM)	–	8 (≈ 16.8 µM)	–
O=C(O)c1cn(C2CC2)c2cc(N3CCNCC3)c(F)cc2c1=O [CIPROFLOXACIN]	–	–	1 (≈ 3.02 µM)	–	–	1 (≈ 3.02 µM)	–	–	–	1 (≈ 3.02 µM)	–	1 (≈ 3.02 µM)	1 (≈ 3.02 µM)	–	1 (≈ 3.02 µM)	–	–	1 (≈ 3.02 µM)	–	–	–
GENTAMICIN	0.25	0.125	–	2	1	4	0.25	8	–	8	2	–	–	4	–	8	8	8	0.125	2	MIC (Pseudomonas aeruginosa [13]): 1 µg/mL
NCC[C@H](O)C(=O)N[C@@H]1C[C@H](N)[C@@H](O[C@H]2O[C@H](CN)[C@@H](O)[C@H](O)[C@H]2O)[C@H](O)[C@H]1O[C@H]1O[C@H](CO)[C@@H](O)[C@H](N)[C@H]1O [AMIKACIN]	2 (≈ 3.42 µM)	1 (≈ 1.71 µM)	64 (≈ 109 µM)	8 (≈ 13.7 µM)	4 (≈ 6.83 µM)	8 (≈ 13.7 µM)	2 (≈ 3.42 µM)	16 (≈ 27.3 µM)	32 (≈ 54.6 µM)	16 (≈ 27.3 µM)	8 (≈ 13.7 µM)	32 (≈ 54.6 µM)	32 (≈ 54.6 µM)	8 (≈ 13.7 µM)	32 (≈ 54.6 µM)	32 (≈ 54.6 µM)	16 (≈ 27.3 µM)	16 (≈ 27.3 µM)	1 (≈ 1.71 µM)	8 (≈ 13.7 µM)	MIC (Pseudomonas aeruginosa [13]): 4 µg/mL (≈ 6.83 µM)
